ChEMBL document CHEMBL1287664, “Synthesis and biological analysis of prostate-specific membrane antigen-targeted anticancer prodrugs” (J Med Chem, 2010)
Activity calls are given as the source filed them. No cut-off for these calls is given here.

What was measured:
LNCaP [1] = experiment: Cytotoxicity against human LNCAP cells at 100 pM to 1 uM; format: functional, cell-based
In short: (§1)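 LNCaP cells (RPMI 1640, 10% heat-inactivated FBS) were seeded at 50000 cells/well and grown 48 h to monolayers. They were pulsed 2 h at 37 °C with drug (free drugs in DMSO; conjugates in saline, ± 100-fold excess PMPA), then chased 66 h drug-free. Cells were labelled 4 h with [3H]-thymidine, TCA-precipitated, NaOH-solubilised and scintillation-counted. IC50 came from % incorporation vs log concentration.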

LNCaP [2] = experiment: Cytotoxicity against human LNCAP cells after 2 hrs by [3H]thymidine incorporation assay; format: functional, cell-based
In short: (§2)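 LNCaP cells were seeded at 50000 cells/well and grown to monolayers over 48 h. They were exposed to increasing drug concentrations for 2 h at 37 °C, then kept in drug-free medium for 66 h. [3H]-thymidine (1 mCi/mL) was added for 4 h. Cells were TCA-precipitated (5%, 10 min), dissolved in 0.25 N NaOH and scintillation-counted. IC50 came from % incorporation versus log concentration.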

[3] = target: Glutamate carboxypeptidase 2 (Homo sapiens) (UniProt Q04609); experiment: Displacement of DUPA-99mTc from human prostate-specific membrane antigen in LNCaP cells assessed as relative binding affinity after 2 hrs at 37 degC; format: cell-based
Chain of Glutamate carboxypeptidase 2 (Homo sapiens) (Q04609 whole entry, looked up): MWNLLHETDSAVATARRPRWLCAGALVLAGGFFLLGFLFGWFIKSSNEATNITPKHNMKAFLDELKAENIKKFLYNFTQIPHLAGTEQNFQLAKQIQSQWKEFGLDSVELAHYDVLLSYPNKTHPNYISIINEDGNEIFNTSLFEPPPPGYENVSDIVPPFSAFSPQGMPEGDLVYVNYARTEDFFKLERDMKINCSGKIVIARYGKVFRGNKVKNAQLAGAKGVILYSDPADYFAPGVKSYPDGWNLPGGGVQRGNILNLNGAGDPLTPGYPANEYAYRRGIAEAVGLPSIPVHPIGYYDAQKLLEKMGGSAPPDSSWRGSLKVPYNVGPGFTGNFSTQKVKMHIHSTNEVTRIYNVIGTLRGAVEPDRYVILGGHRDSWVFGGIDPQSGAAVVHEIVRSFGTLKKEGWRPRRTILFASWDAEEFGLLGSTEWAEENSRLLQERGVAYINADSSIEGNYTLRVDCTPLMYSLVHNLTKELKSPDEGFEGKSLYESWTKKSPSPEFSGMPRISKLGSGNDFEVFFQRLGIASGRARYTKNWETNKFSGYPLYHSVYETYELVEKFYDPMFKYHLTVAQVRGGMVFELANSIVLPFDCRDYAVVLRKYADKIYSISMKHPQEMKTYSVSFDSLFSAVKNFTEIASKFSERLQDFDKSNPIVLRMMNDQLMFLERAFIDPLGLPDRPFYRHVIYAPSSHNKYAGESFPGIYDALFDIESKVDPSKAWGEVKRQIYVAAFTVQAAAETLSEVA

LNCaP [4] = experiment: Cytotoxicity against human LNCAP cells after 2 hrs by [3H]thymidine incorporation assay in presence of 100-fold […]; format: functional, cell-based
In short: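 LNCaP monolayers (50000 cells/well, 48 h) received 100-fold excess PMPA to block PSMA sites before the saline-dissolved DUPA conjugate was added. Exposure was 2 h at 37 °C, followed by 66 h in drug-free medium. Viability was read as [3H]-thymidine incorporation (1 mCi/mL, 4 h), TCA-precipitated and scintillation-counted. IC50 came from incorporation versus log concentration.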

LNCaP [5] = experiment: Cytotoxicity against human LNCAP cells; format: functional, cell-based; in short: as §1
LNCaP [6] = experiment: Cytotoxicity against human LNCAP cells at 100 pM to 1 uM after 2 hrs by [3H]thymidine incorporation assay; format: functional, cell-based; in short: as §2

## CO[C@@H]1C[C@@H](C[C@H]2CC[C@H](C)[C@H]([C@@H](C)C(=O)O)O2)O[C@]2(O[C@](C)([C@H]3CC[C@@](C)([C@@H]4O[C@@H]([C@H]5O[C@@](O)(CO)[C@H](C)C[C@@H]5C)C[C@@H]4C)O3)C[C@H]2C)[C@@H]1C
LNCaP [1]
  Activity: inactive

## CC[C@H](C)[C@H](NC(=O)[C@H]1CCCCN1C)C(=O)N(COC(=O)CC(C)C)[C@H](C[C@@H](OC(C)=O)c1nc(C(=O)N[C@@H](Cc2ccc(C)cc2)C[C@H](C)C(=O)NNC(=O)OCCSSC[C@H](NC(=O)[C@H](CC(=O)O)NC(=O)[C@@H](N)CNC(=O)[C@H](Cc2ccccc2)NC(=O)[C@H](Cc2ccccc2)NC(=O)CCCCCCNC(=O)CC[C@H](NC(=O)N[C@H](CCC(=O)O)C(=O)O)C(=O)O)C(=O)O)cs1)C(C)C
LNCaP [2]
  IC50: 6 nM
[3]
  RBA: 26%
LNCaP [4]
  Activity: inactive

## CC(=O)O[C@H]1C(=O)[C@@]2(C)[C@H]([C@H](OC(=O)c3ccccc3)[C@]3(O)C[C@H](OC(=O)[C@H](O)[C@@H](NC(=O)c4ccccc4)c4ccccc4)C(C)=C1C3(C)C)[C@]1(OC(C)=O)CO[C@@H]1C[C@@H]2O [PACLITAXEL]
LNCaP [5]; Homo sapiens, LNCaP
  IC50: 22.3 nM

## CC1=C[C@H]2O[C@@H]3C[C@H]4OC(=O)/C=C\C=C\C(=O)OCC[C@@H](C)[C@H](O)C(=O)OC[C@@]2(CC1)[C@]4(C)[C@]31CO1 [VERRUCARIN A]
LNCaP [5]; lncap
  IC50: 3.3 nM

## C[C@]12C=CC(=O)C=C1CC[C@@H]1[C@@H]2[C@@H](O)C[C@@]2(C)[C@H]1CC[C@]2(O)C(=O)CO
LNCaP [1]
  Activity: inactive

## CC[C@H](C)[C@H](NC(=O)[C@H]1CCCCN1C)C(=O)N(COC(=O)CC(C)C)[C@H](C[C@@H](OC(C)=O)c1nc(C(=O)N[C@@H](Cc2ccc(C)cc2)C[C@H](C)C(=O)O)cs1)C(C)C [TUBULYSIN]
LNCaP [5]; Homo sapiens, LNCaP
  IC50: 2.5 nM

## C[S+]([O-])c1ccc(-c2nc(-c3ccc(F)cc3)c(-c3ccncc3)[nH]2)cc1 (centres undefined)
LNCaP [1]
  Activity: inactive

## COc1cccc2c1C(=O)c1c(O)c3c(c(O)c1C2=O)C[C@@](O)(C(=O)CO)C[C@@H]3O[C@H]1C[C@H](N)[C@H](O)[C@H](C)O1 [DOXORUBICIN]
LNCaP [5]; Homo sapiens, LNCaP
  IC50: 77.6 nM

## OCCC#Cc1nc(-c2ccc(F)cc2)c(-c2ccncc2)n1CCCc1ccccc1
LNCaP [1]
  Activity: inactive

## CC1=C[C@H]2O[C@@H]3C[C@H]4OC(=O)/C=C/C=C/C(=O)OCC[C@@H](C)[C@H](OC(=O)OCCSSC[C@H](NC(=O)[C@H](CC(=O)O)NC(=O)[C@@H](N)CNC(=O)[C@H](Cc5ccccc5)NC(=O)[C@H](Cc5ccccc5)NC(=O)CCCCCCNC(=O)CC[C@H](NC(=O)N[C@H](CCC(=O)O)C(=O)O)C(=O)O)C(=O)O)C(=O)OC[C@@]2(CC1)[C@]4(C)[C@]31CO1
[3]
  RBA: 34%
LNCaP [6]
  Activity: inactive

## CC[C@]1(O)C[C@@H]2CN(CCc3c([nH]c4ccccc34)[C@@](C(=O)OC)(c3cc4c(cc3OC)N(C)[C@H]3[C@@](O)(C(=O)NN)[C@H](O)[C@]5(CC)C=CCN6CC[C@]43[C@@H]65)C2)C1 [DESACETYLVINBLASTINEHYDRAZIDE]
LNCaP [5]; Homo sapiens, LNCaP
  IC50: 12.2 nM

## CC[C@@]1(O)C(=O)OCc2c1cc1n(c2=O)Cc2cc3ccccc3nc2-1
LNCaP [1]
  Activity: inactive

## COC[C@H]1OC(=O)c2coc3c2[C@@]1(C)C1=C(C3=O)[C@@H]2CCC(=O)[C@@]2(C)C[C@H]1OC(C)=O
LNCaP [1]
  Activity: inactive

## CC[C@H](C)[C@H](NC(=O)[C@H]1CCCCN1C)C(=O)N(COC(=O)CC(C)C)[C@H](C[C@@H](OC(C)=O)c1nc(C(=O)N[C@@H](Cc2ccc(C)cc2)C[C@H](C)C(=O)NNC(=O)OCCSSC[C@@H](NC(=O)[C@H](Cc2ccccc2)NC(=O)[C@H](CC(=O)O)NC(=O)CC[C@H](NC(=O)CC[C@H](NC(=O)N[C@@H](CCC(=O)O)C(=O)O)C(=O)O)C(=O)O)C(=O)O)cs1)C(C)C
LNCaP [2]
  IC50: 5 nM

## C[n+]1ccc(-c2cc[n+](C)cc2)cc1
LNCaP [1]
  Activity: inactive

## CC[C@H](C)[C@H](NC(=O)[C@H]1CCCCN1C)C(=O)N(COC(=O)CC(C)C)[C@H](C[C@@H](OC(C)=O)c1nc(C(=O)N[C@@H](Cc2ccc(C)cc2)C[C@H](C)C(=O)NNC(=O)OCCSSC[C@H](NC(=O)[C@H](Cc2ccccc2)NC(=O)[C@H](Cc2ccccc2)NC(=O)CCCCCCCNC(=O)CC[C@H](NC(=O)N[C@H](CCC(=O)O)C(=O)O)C(=O)O)C(=O)O)cs1)C(C)C
LNCaP [2]
  IC50: 24 nM

## C=C1[C@@H]2CCC3[C@@](CC[C@@H]4[C@H](C(=O)O)C[C@@H](O[C@@H]5O[C@H](CO)[C@@H](OS(=O)(=O)O)[C@H](OS(=O)(=O)O)[C@H]5OC(=O)CC(C)C)C[C@@]34C)(C2)[C@@H]1O (some centres undefined)
LNCaP [1]
  Activity: inactive

## CC[C@]1(O)CCN2CCc3c([nH]c4ccccc34)[C@](C(=O)OC)(c3cc4c(cc3OC)N(C)[C@@H]3[C@](O)(C(=O)NNC(=O)OCCSSC[C@H](NC(=O)[C@H](CC(=O)O)NC(=O)[C@@H](N)CNC(=O)[C@H](Cc5ccccc5)NC(=O)[C@H](Cc5ccccc5)NC(=O)CCCCCCNC(=O)CC[C@H](NC(=O)N[C@H](CCC(=O)O)C(=O)O)C(=O)O)C(=O)O)[C@@H](O)[C@@]5(CC)C=CCN6CC[C@@]43[C@@H]65)CC1C2 (some centres undefined)
LNCaP [2]
  IC50: 31 nM
[3]
  RBA: 25%
LNCaP [4]
  Activity: inactive

## CC[C@]1(O)C[C@@H]2CN(CCc3c([nH]c4ccccc34)[C@@](C(=O)OC)(c3cc4c(cc3OC)N(C)[C@H]3[C@@](O)(C(N)=O)[C@H](O)[C@]5(CC)C=CCN6CC[C@]43[C@@H]65)C2)C1 [VINDESINE]
LNCaP [5]; Homo sapiens, LNCaP
  IC50: 9.5 nM
